Columns and labels:
[1] = target: T1, Polyunsaturated fatty acid 5-lipoxygenase (Homo sapiens, UniProt P09917); assay: Inhibition of oxidation of arachidonic acid by human 5-Lipoxygenase using spectrophotometric assay; type: functional
T1 sequence (P09917 whole entry): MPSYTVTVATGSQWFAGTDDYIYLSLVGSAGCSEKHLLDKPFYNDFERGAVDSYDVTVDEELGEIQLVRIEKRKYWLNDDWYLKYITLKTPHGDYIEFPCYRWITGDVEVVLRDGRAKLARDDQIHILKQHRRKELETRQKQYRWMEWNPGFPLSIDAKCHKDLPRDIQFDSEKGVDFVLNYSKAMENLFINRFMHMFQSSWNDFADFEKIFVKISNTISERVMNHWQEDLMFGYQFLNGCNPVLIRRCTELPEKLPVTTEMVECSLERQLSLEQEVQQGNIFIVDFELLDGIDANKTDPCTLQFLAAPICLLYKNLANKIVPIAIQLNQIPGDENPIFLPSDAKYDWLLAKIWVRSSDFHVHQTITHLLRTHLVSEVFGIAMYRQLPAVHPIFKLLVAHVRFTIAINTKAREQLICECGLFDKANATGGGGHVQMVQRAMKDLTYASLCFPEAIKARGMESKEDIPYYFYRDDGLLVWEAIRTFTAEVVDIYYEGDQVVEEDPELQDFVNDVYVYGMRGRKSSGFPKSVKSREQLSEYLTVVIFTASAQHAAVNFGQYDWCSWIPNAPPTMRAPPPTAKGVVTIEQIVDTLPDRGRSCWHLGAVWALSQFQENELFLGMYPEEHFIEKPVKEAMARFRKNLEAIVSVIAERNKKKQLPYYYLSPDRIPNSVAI
Procedure, shortened: (§1)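 Soluble extracts of Sf9 insect cells overexpressing human 5-LO; arachidonic acid oxidation followed spectrophotometrically as 5-H(P)ETE production; IC50 values.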

[2] = Plasma half-life in dogs in the presence of PEG 400/water(3:1); type: ADME, organism-based, Canis lupus familiaris; conditions: dog
Procedure, shortened: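 Dog PK: free base given iv in PEG-400/water (3:1); plasma levels followed and half-life estimated from the intravenous administration.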

[3] = Plasma half-life in rats in the presence of PEG 400/water(3:1); type: ADME, organism-based; conditions: rat
Canis familiaris [4] = assay: Ex Vivo generation of LTB4 by whole blood stimulated with calcium ionophore A-23187 in anesthetized dogs; type: functional, Canis lupus familiaris
Procedure, shortened: (§2)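 Anesthetized dogs receiving iv infusion (µg/kg/min, dose-ranging). Baseline urinary LTE4 excretion measured over 5-7 h after infusion start; ex vivo LTB4 generation by whole blood stimulated with calcium ionophore A23187. ED50 in µg/kg/min.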

Canis familiaris [5] = organism: Canis familiaris; assay: Inhibition of urinary LTE4 levels in dogs; type: functional, Canis lupus familiaris, Urine; procedure, shortened: as §2
Homo sapiens [6] = organism: Homo sapiens; assay: Compound was evaluated for production of leukotriene B4 in human whole blood (HWB) activated with ionophore A-23187.; type: functional
Procedure, shortened: (§3)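 LTB4 generation triggered by Ca2+ ionophore A23187 in human peripheral blood polymorphonuclear leukocytes or in human whole blood; inhibitor potency expressed as IC50 (nM).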

Rattus norvegicus [7] = organism: Rattus norvegicus; assay: Inhibition of LTB4 levels in rat pleural exudates; type: functional
Procedure, shortened: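 Rat pleurisy: carrageenan injected into the pleural cavity, followed 16-20 h later by ionophore A23187; LTB4 measured in pleural exudate 6 h after oral dosing; ED50 derived.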

Ovis aries = assay: Compound was tested for inhibition of Ascaris -induced bronchoconstriction in sheep at 2.5 ug/kg intravenous administration; type: functional
Procedure, shortened: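 Conscious allergic sheep (n = 4) received an iv bolus of 0.2 mg/kg and then a constant iv infusion of 2.5 µg/kg/min before Ascaris antigen challenge. Percent inhibition was scored separately for the early-phase and late-phase bronchoconstriction.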

[8] = Compound was tested for inhibition of Ascaris -induced bronchoconstriction in squirrel monkeys; type: functional
Rattus norvegicus [9] = assay: compound was tested for inhibition of ovalbumin- induced dyspnea in inbred hyperreactive rats at 0.5 mg/kg; type: functional
Homo sapiens [10] = organism: Homo sapiens; assay: Compound was evaluated for production of leukotriene B4 in Ca+2 -ionophore -activated human polymorphonuclear (HPMN) leukocytes.; type: functional; procedure, shortened: as §3
[11] = target: T1, Polyunsaturated fatty acid 5-lipoxygenase; assay: Compound was evaluated for the potency to inhibit oxidation of arachidonic acid by human recombinant 5-Lipoxygenase using a spectrophotometric assay; type: functional; procedure, shortened: as §1
[12] = Maximum concentration of unchanged drug in rat plasma in the period 0-24 hr after dosing; type: ADME, organism-based
Procedure, shortened: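 Rats dosed orally as HCl salt in 0.5% methocel suspension (10 mL/kg); jugular blood drawn before dosing and 0.5, 1, 2, 4, 6, 8, 10, 24 h after. Plasma deproteinized with equal volume acetonitrile; parent drug measured by reverse-phase HPLC peak area against standard curves from spiked rat plasma.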

[13] = Bioavailability in rat (Sprague-Dawley) (male); type: ADME, organism-based; conditions: in vivo
Procedure, shortened: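 Oral dosing as HCl salt in 0.5% methocel suspension at 20 mg/kg (10 mL/kg); iv dosing of free base in PEG-400/water (3:1) at 5 mg/kg into jugular vein. Serial jugular blood to 24 h; plasma protein precipitated with acetonitrile, parent quantified by reverse-phase HPLC against spiked-plasma standards. F = (AUCpo × dose_iv)/(AUCiv × dose_po) × 100, over 0-24 h.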

Row | IC50 [1] [nM] | IC50 (Homo sapiens [6]) [nM] | IC50 (Homo sapiens [10]) [nM] | Compound | also measured
1 | 20 | 42 | 1.6 | N#Cc1cc(-c2ccoc2)c2ccc(OCc3cccc(C4(O)CC5COC(C4)O5)n3)cc2c1 (stereo not given) | half-life [2]: 16 h; half-life [3]: 5 h; ED50 (Canis familiaris [4]): 0.45 µg/min/kg; ED50 (Canis familiaris [5]): 0.23 µg/min/kg; ED50 (Rattus norvegicus [7]): 0.3 mg/kg; inhibition in vivo at 0.0025 mg/kg (Ovis aries): 50%; Inhibition [8]: 53%; inhibition in vivo at 0.5 mg/kg (Rattus norvegicus [9]): 60%
2 | 100 | 100 | 10 | N#Cc1cc(-c2ccoc2)c2ccc(OCc3cncc(C4(O)CCOCC4)c3)cc2c1 | –
3 | 160 | 300 | 9 | N#Cc1cc(-c2ccoc2)c2ccc(OCc3csc(C4(O)CCOCC4)n3)cc2c1 | –
4 | 1000 | – | 44 | N#Cc1cc(-c2ccoc2)c2ccc(OCc3ccc4ccc(C5(O)CCOCC5)cc4n3)cc2c1 | –
5 | 80 | 67 | 3.1 | N#Cc1cc(-c2ccoc2)c2ccc(COc3cccc(C4(O)CC5COC(C4)O5)n3)cc2c1 (stereo not given) | –
6 | – | 250 | 5 | N#Cc1cc(-c2ccoc2)c2ccc(OCc3ccnc(C4(O)CCOCC4)c3)cc2c1 | IC50 [11]: 350 nM
7 | – | 30 | 0.6 | N#Cc1cc(-c2ccoc2)c2ccc(OCc3cccc(C4(O)CCOCC4)n3)cc2c1 | IC50 [11]: 15 nM
8 | – | – | – | N#Cc1cc(-c2ccoc2)c2ccc(OCc3cccc(C4(O)CCOCC4)c3)cc2c1 | Cmax [12]: 1000 nM; bioavailability [13]: < 5%
9 | 70 | 50 | 3.5 | N#Cc1cc(-c2ccoc2)c2ccc(OCc3cc(C4(O)CCOCC4)ccn3)cc2c1 | –
10 | – | – | – | CC(C)(C)Sc1c(CC(C)(C)C(=O)O)n(Cc2ccc(Cl)cc2)c2ccc(OCc3ccc4ccccc4n3)cc12 [QUIFLAPON] | ED50 (Canis familiaris [4]): 0.5 µg/min/kg; ED50 (Canis familiaris [5]): 1 µg/min/kg; ED50 (Rattus norvegicus [7]): 0.15 mg/kg; inhibition in vivo at 0.0025 mg/kg (Ovis aries): > 75%; Inhibition [8]: 71%; inhibition in vivo at 0.5 mg/kg (Rattus norvegicus [9]): 56%
11 | – | 2000 | – | CC(c1cc2ccccc2s1)N(O)C(N)=O (stereo not given) [ZILEUTON] | –

— ChEMBL document CHEMBL1130137, “Substituted (pyridylmethoxy)naphthalenes as potent and orally active 5-lipoxygenase inhibitors; synthesis, biological profile, and pharmacokinetics of L-739,010” (J Med Chem, 1997)
